Test results reported in ChEMBL document CHEMBL1143171, “Structure-activity studies on 1,3-dioxane-2-carboxylic acid derivatives, a novel class of subtype-selective peroxisome proliferator-activated receptor alpha (PPARalpha) agonists” (Bioorg Med Chem, 2008).

Experiments:
[1] = biological target: T1, Peroxisome proliferator-activated receptor alpha (Homo sapiens, UniProt Q07869); experiment: Agonist activity at human PPARalpha expressed in CV1 cells by transactivation assay; assay type: functional, cell-based, CV-1
T1 sequence (Q07869 whole entry): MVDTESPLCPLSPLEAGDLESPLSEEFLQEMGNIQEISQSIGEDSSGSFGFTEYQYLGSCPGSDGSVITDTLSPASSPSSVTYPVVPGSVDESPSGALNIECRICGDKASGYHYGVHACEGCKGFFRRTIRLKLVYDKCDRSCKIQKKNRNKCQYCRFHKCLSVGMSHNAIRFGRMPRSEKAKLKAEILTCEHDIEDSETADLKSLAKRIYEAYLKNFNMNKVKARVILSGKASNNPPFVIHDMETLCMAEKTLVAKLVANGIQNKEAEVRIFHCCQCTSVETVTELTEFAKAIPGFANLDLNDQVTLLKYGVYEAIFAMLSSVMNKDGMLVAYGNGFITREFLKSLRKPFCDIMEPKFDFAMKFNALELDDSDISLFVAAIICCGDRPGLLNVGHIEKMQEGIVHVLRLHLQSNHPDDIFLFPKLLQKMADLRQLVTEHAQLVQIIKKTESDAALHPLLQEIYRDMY

[2] = biological target: T2, Peroxisome proliferator-activated receptor gamma (Homo sapiens) (UniProt P37231); experiment: Agonist activity at human PPARgamma expressed in CV1 cells at 10 uM by transactivation assay; assay type: functional, cell-based; details: CV-1
T2 sequence (whole entry): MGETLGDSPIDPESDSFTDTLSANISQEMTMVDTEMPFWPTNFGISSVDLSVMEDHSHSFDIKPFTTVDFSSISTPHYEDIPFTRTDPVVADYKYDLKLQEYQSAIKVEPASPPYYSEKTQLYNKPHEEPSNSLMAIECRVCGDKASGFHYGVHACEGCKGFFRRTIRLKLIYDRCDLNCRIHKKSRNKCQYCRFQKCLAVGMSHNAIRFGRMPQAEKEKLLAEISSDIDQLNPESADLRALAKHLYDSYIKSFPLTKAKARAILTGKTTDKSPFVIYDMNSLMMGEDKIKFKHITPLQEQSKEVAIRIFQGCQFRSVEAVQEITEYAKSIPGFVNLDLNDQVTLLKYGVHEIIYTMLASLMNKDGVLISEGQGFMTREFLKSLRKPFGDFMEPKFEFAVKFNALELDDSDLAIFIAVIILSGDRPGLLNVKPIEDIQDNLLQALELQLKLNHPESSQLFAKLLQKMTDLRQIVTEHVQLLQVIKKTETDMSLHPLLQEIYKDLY
Outline: (§1)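 Human full-length PPAR subtype (pSG5) cotransfected into CV-1 cells with a PPRE (rat acyl-CoA oxidase, ×3)–TK firefly luciferase reporter and a Renilla TK control. Cells were cultured in DMEM/10% FBS at 37 °C under 5% CO2, then exposed to compound at 10 µM (0.1% DMSO final) for 48 h. The dual-luciferase read-out is given as a percentage of the positive control's maximum activity (n = 2).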

[3] = biological target: T3, Peroxisome proliferator-activated receptor delta (Homo sapiens) (UniProt Q03181); experiment: Agonist activity at human PPARdelta expressed in CV1 cells at 10 uM by transactivation assay; assay type: functional, cell-based; details: CV-1; outline: as §1
T3 sequence (whole entry): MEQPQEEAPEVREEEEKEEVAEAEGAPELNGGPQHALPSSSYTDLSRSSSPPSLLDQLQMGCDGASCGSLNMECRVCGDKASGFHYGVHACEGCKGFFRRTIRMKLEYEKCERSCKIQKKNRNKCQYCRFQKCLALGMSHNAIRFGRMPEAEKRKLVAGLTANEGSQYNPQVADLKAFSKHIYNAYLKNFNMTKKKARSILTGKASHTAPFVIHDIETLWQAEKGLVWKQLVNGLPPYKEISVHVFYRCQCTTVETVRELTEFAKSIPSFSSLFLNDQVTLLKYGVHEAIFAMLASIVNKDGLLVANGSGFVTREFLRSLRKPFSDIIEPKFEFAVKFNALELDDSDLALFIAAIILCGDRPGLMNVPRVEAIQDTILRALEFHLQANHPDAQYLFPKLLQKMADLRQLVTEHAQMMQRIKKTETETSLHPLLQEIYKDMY

Homo sapiens = species on record: Homo sapiens; experiment: Selectivity for human PPARalpha over human PPARgamma
[4] = biological target: T4, Peroxisome proliferator-activated receptor gamma (Homo sapiens, UniProt P37231); experiment: Agonist activity at human PPARgamma expressed in CV1 cells by transactivation assay; assay type: functional, cell-based, CV-1
T4 sequence (P37231 whole entry): T2 sequence (whole entry)

[5] = biological target: T5, Peroxisome proliferator-activated receptor gamma (Mus musculus) (UniProt P37238); experiment: Agonist activity at mouse PPARgamma expressed in CV1 cells at 10 uM by transactivation assay; assay type: functional, cell-based; details: CV-1
T5 sequence (whole entry): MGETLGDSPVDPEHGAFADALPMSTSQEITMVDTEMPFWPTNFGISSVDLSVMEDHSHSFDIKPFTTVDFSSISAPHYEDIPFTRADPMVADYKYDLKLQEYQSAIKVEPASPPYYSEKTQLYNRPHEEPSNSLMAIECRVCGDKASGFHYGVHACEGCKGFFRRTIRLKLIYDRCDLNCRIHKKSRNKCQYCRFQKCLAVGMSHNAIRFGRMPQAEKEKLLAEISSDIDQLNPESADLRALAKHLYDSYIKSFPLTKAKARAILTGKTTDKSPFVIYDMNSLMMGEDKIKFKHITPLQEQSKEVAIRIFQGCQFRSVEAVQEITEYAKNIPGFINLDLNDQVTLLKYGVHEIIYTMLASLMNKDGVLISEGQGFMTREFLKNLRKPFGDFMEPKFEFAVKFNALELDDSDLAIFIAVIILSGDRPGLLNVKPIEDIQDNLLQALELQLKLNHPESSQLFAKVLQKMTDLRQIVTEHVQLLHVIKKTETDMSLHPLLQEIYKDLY

Mus musculus [6] = experiment: Hypolipidemic effect on diabetic KK-Ay mouse assessed as reduction of plasma VLDL cholesterol level at 1 mg/kg/day, po after 4 days; assay type: functional; parameters: scale not given: the % may be the effect or the level left
Outline: (§2)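 Male KK-Ay mice, 10 weeks old and fed chow ad libitum, were dosed orally once daily for 4 days (n = 5) with suspensions in 0.5% methylcellulose. On the day after the last dose, nonfasted tail-vein plasma was assayed enzymatically for TG and glucose. Vena cava plasma taken under pentobarbital had lipoprotein cholesterol measured by HPLC with on-line enzymatic detection. Values are % change of the group mean from vehicle controls.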

Mus musculus [7] = experiment: Hypoglycemic effect on diabetic KK-Ay mouse assessed as reduction of plasma glucose level at 1 mg/kg/day, po after 4 days; assay type: functional; parameters: scale not given: the % may be the effect or the level left; outline: as §2
[8] = Selectivity for mouse PPARalpha over human PPARalpha
Mus musculus [9] = experiment: Hypolipidemic effect on diabetic KK-Ay mouse assessed as increase in plasma HDL cholesterol level at 1 mg/kg/day, po after 4 days; assay type: functional; outline: as §2
[10] = biological target: T6, Peroxisome proliferator-activated receptor alpha (Mus musculus, UniProt P23204); experiment: Agonist activity at mouse PPARalpha expressed in CV1 cells by transactivation assay; assay type: functional, cell-based, CV-1
T6 sequence (P23204 whole entry): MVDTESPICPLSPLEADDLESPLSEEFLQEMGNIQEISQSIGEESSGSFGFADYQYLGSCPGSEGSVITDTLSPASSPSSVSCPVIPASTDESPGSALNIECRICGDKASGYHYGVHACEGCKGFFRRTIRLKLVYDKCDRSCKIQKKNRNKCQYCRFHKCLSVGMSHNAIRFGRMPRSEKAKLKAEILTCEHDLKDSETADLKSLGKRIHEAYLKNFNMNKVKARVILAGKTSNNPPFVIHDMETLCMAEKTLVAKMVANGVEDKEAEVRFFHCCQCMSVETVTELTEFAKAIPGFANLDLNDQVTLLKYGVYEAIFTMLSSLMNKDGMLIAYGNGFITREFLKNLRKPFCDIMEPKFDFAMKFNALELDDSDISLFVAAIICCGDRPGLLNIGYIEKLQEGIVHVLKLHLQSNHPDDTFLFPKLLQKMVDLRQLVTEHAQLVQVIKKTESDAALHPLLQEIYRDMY

Mus musculus [11] = experiment: Hypolipidemic effect on diabetic KK-Ay mouse assessed as reduction of plasma triglyceride level at 1 mg/kg/day, po after 4 days; assay type: functional; parameters: scale not given: the % may be the effect or the level left; outline: as §2
[12] = biological target: T7, Peroxisome proliferator-activated receptor gamma (Mus musculus, UniProt P37238); experiment: Agonist activity at mouse PPARgamma expressed in CV1 cells by transactivation assay; assay type: functional, cell-based, CV-1
T7 sequence (P37238 whole entry): T5 sequence (whole entry)

[13] = biological target: T8, Peroxisome proliferator-activated receptor delta (Homo sapiens, UniProt Q03181); experiment: Agonist activity at human PPARdelta expressed in CV1 cells by transactivation assay; assay type: functional, cell-based, CV-1
T8 sequence (Q03181 whole entry): T3 sequence (whole entry)

[14] = biological target: T9, Peroxisome proliferator-activated receptor alpha (Homo sapiens) (UniProt Q07869); experiment: Agonist activity at human PPARalpha expressed in CV1 cells at 10 uM by transactivation assay; assay type: functional, cell-based; details: CV-1; outline: as §1
T9 sequence (whole entry): T1 sequence (Q07869 whole entry)

| Compound | EC50 [1] [nM] | Activity [2] [%] | Activity [3] [%] | EC50 [4] [nM] | also measured |
| --- | --- | --- | --- | --- | --- |
| Cc1oc(-c2ccc(C(F)(F)F)cc2)nc1CCCC[C@H]1CO[C@@](C)(C(=O)O)OC1 | 30 | 41 | 34 |  |  |
| COc1ccc(-c2nc(CCCC[C@H]3CO[C@@](C)(C(=O)O)OC3)c(C)o2)cc1 | 30 | 18 | 20 |  |  |
| Cc1oc(-c2ccc(Cl)cc2)nc1CCCC[C@H]1CO[C@@](C)(C(=O)O)OC1 | 30 | 21 | 9 |  |  |
| CCc1ccc(-c2nc(CCCC[C@H]3CO[C@@](C)(C(=O)O)OC3)c(C)o2)cc1 | 10 |  | 0 | 3000 | Selectivity ratio (Homo sapiens): 300 |
| Cc1ccc(-c2nc(CCCC[C@H]3CO[C@@](C)(C(=O)O)OC3)c(C)o2)cc1C | 3 | 42 | 0 |  | Activity [5]: 42%; Activity (Mus musculus [6]): -92%; Activity (Mus musculus [7]): -32%; Selectivity ratio [8]: 10; Activity (Mus musculus [9]): 21%; EC50 [10]: 30 nM; Activity (Mus musculus [11]): -89% |
| Cc1ccc(-c2nc(CCCC[C@H]3CO[C@@](C)(C(=O)O)OC3)c(C)o2)cc1F | 10 | 45 | 25 |  | Activity (Mus musculus [6]): -63%; EC50 [12]: 10000 nM; Activity (Mus musculus [7]): -12%; Selectivity ratio [8]: 10; Activity (Mus musculus [9]): 21%; EC50 [10]: 100 nM; Activity (Mus musculus [11]): -53% |
| CC(C)(Oc1ccc(CCNC(=O)c2ccc(Cl)cc2)cc1)C(=O)O [BEZAFIBRATE] |  |  |  | 3000 | EC50 [13]: 30000 nM |
| Cc1ccccc1-c1nc(CCCC[C@H]2CO[C@@](C)(C(=O)O)OC2)c(C)o1 | 300 | 23 | 5 |  |  |
| Cc1ccc(-c2nc(CCCC[C@H]3CO[C@@](C)(C(=O)O)OC3)c(C(F)(F)F)o2)cc1 | 300 |  | 24 | 3000 |  |
| Cc1oc(-c2ccccc2)nc1CCCC[C@H]1CO[C@@](C)(C(=O)O)OC1 | 300 |  | 0 | 100000 | Activity [5]: 11%; Activity (Mus musculus [6]): -29%; Activity (Mus musculus [7]): -12%; Activity (Mus musculus [9]): 36%; EC50 [10]: 1000 nM; Activity (Mus musculus [11]): -46% |
| CCc1oc(-c2ccc(C)cc2)nc1CCCC[C@H]1CO[C@@](C)(C(=O)O)OC1 | 30 |  | 3 | 10000 |  |
| Cc1cccc(-c2nc(CCCC[C@H]3CO[C@@](C)(C(=O)O)OC3)c(C)o2)c1 | 30 | 34 | 16 |  |  |
| Cc1ccc(-c2nc(CCCC[C@H]3CO[C@@](C)(C(=O)O)OC3)c(C)s2)cc1 | 300 | 25 | 0 |  |  |
| Cc1ccc(-c2nc(CCCC[C@H]3CO[C@@](C)(C(=O)O)OC3)c(C)o2)cc1 |  | 31 | 7 | 9600 | Activity [5]: 45%; Activity (Mus musculus [6]): -50%; Activity (Mus musculus [7]): -21%; Activity (Mus musculus [9]): 34%; EC50 [10]: 30 nM; Activity (Mus musculus [11]): -71%; EC50 [13]: > 100000 nM |
| Cc1ccc(-c2nc(CCCC[C@H]3CO[C@@](C)(C(=O)O)OC3)c(C)o2)c(C)c1 | 30 | 35 | 16 |  |  |
| Cc1ccc(-c2nc(CCCC[C@H]3CO[C@@](C)(C(=O)O)OC3)c(C)n2C)cc1 |  | 0 | 0 |  | Activity [14]: 6% |
